We go through 1 molecule from ChEMBL document CHEMBL3734686, “Synthesis, Photophysical Properties, and Biological Evaluation of trans-Bisthioglycosylated Tetrakis(fluorophenyl)chlorin for Photodynamic Therapy” (J Med Chem, 2015).

Data set [1] can be described thus: Drug uptake in BALB/c mouse large intestine implanted with mouse 4T1 cells assessed per gram of tissue at 0.18 mg/kg, ip after 72 hrs by HPLC-based fluorescence analysis. Particulars: in vivo. The format is ADME, organism-based. The procedure, abridged: (§1)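 Female BALB/c mice bearing 4T1 thigh tumours received an i.p. dose in ethanol/PEG400/H2O (2/3/5) with 0.1% DMSO, or in saline, and were kept dark until killed. Tissues were weighed (100 mg), homogenised in CH3OH/DMSO/H2O (32/8/1) and centrifuged twice at 2300×g at 4°C. Supernatants were analysed by HPLC with fluorescence detection (λex 404/λem 654 nm or λex 400/λem 666 nm). n = 3 per time point.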

For data set [2], the system named is Urinary bladder. Nature of the data set: Drug uptake in BALB/c mouse bladder implanted with mouse 4T1 cells assessed per gram of tissue at 0.18 mg/kg, ip after 72 hrs by HPLC-based fluorescence analysis. In kind it is ADME, organism-based. Particulars: in vivo. A digest of the protocol: as §1
Data set [3] deals with 4T1. Put plainly: Antiangiogenic activity against mouse 4T1 cells implanted in BALB/c mouse at 0.045 mg/kg, ip administered for 48 hrs followed by irradiation at 48 J/cm2 measured after 6 days by hematoxylin/eosin-staining based microscopic analysis. The format is functional, organism-based. A digest of the protocol: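 4T1 cells (1 × 10^6 in HBSS) were implanted in the left rear thigh of female BALB/c mice. At 48 h after i.p. dosing at 31.25 nmol·kg−1 in ethanol/PEG400/H2O (2/3/5) with 0.1% DMSO, the tumour was irradiated with a 100-W halogen lamp (λ > 500 nm, 48 J·cm−2). Skin with tumour was taken 6 days later, fixed in 4% paraformaldehyde, paraffin-embedded, cut into 7-µm sections, H&E-stained and examined by light microscopy.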

Data set [4] has as its system 4T1. Nature of the data set: Antitumor activity against mouse 4T1 cells implanted in BALB/c mouse at 0.045 mg/kg, ip assessed as tumor growth inhibition administered for 48 hrs followed by irradiation at 40 mW/cm2 measured after 7 days. The format is functional, organism-based. A digest of the protocol:
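Female BALB/c mice carried 4T1 thigh tumours (1 × 10^6 cells) of 50–60 mm3. They were dosed i.p. at 250–31.25 nmol·kg−1 in ethanol/PEG400/H2O (2/3/5) containing 0.1% DMSO and kept dark. At 48 h the tumour was irradiated with a 100-W halogen lamp at 40 mW·cm−2 for 20.1 min. Tumour size was measured daily by caliper as length × width²/2 and normalised to day 0.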

A short description of data set [5]: Induction of reactive oxygen generation assessed as quantum yield of singlet oxygen generation in O2 saturated D2O containing 0.1% DMSO by spectrometry. In kind it is physicochemical. The procedure, abridged:
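Photosensitizer in D2O with 0.1% DMSO, absorbance set to 0.4 at its excitation wavelength, oxygen-purged 1 min; singlet-oxygen luminescence recorded with NIR photomultiplier cooled to 193 K; TPPS as reference.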

Data set [6] is described as follows: Induction of reactive oxygen generation assessed as quantum yield of hydroxyl radical generation in O2 saturated PBS containing 1% DMSO under photoirradiation by spectrometry relative to control hematoporphyrin. The format is physicochemical. The note with it: buffer. A digest of the protocol:
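Photosensitizer (1.00 µM) with HPF (2.00 µM) in PBS containing 1% DMSO, oxygenated 1 min, irradiated with 100-W halogen lamp through λ>500 nm cutoff filter at 37°C; hematoporphyrin as reference.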

In another data set the test system is HeLa. Put plainly: Dark cytotoxicity against human HeLa cells at 0.5 uM assessed as cell survival preincubated for 24 hrs measured by WST-8 assay in absence of photoirradiation. In kind it is cell-based. A digest of the protocol: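 HeLa cells were seeded at 5 × 10^3 per well in DMEM with 10% FCS and grown for 24 h at 37°C. They were then exposed for 24 h to 0.5 µM photosensitizer (1% DMSO final), washed, and not irradiated. Viability was read 24 h later by WST-8 absorbance at 450 nm and expressed as percent of untreated wells.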
For orientation: Tetrazolium dyes change colour on reduction, which living cells bring about.

Data set [7] concerns 4T1. Nature of the data set: Photocytotoxicity against mouse 4T1 cells assessed as cell survival preincubated for 24 hrs followed by irradiation at 16 J/cm2 measured at 24 hrs by WST-8 assay. Particulars: 4T1, light or radiation study. The format is functional, cell-based. A digest of the protocol:
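Cells (5 × 10^3/well) in DMEM with 10% FCS, 24 h at 37°C, 5% CO2; photosensitizer 1–50000 nM (1% DMSO final) for 24 h, washed, fresh medium. Irradiated with 100-W halogen lamp through λ>500 nm or λ>600 nm cutoff filter to 16 J·cm−2; WST-8 absorbance at 450 nm 24 h later, survival normalized to no-drug wells.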

A short description of data set [8]: Drug uptake in nucleus of human Hela cells at 0.5 uM preincubated for 24 hrs followed by MitoTracker Green FM addition for 30 mins by CSLM analysis. The note with it: 0.5 h. The format is ADME, cell-based. A digest of the protocol: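 HeLa cells (1 × 10^4) plated 24 h, incubated 24 h with 0.5 µM final photosensitizer (1% DMSO), washed, stained 30 min with 250 nM MitoTracker Green FM in HBSS at 37°C, fixed in 4% paraformaldehyde. Confocal imaging: red λex 488/λem 650 nm; green λex 488/λem 505–530 nm.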

In a further data set the test system is Heart. Put plainly: Drug uptake in BALB/c mouse heart implanted with mouse 4T1 cells assessed per gram of tissue at 0.18 mg/kg, ip after 6 hrs by HPLC-based fluorescence analysis. In kind it is ADME, organism-based. Particulars: in vivo. The procedure, abridged:
as §1

Data set [9] can be described thus: Drug uptake in BALB/c mouse small intestine implanted with mouse 4T1 cells assessed per gram of tissue at 0.18 mg/kg, ip after 6 hrs by HPLC-based fluorescence analysis. The note with it: in vivo. In kind it is ADME, organism-based. A digest of the protocol:
(§2)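 Female BALB/c mice with 4T1 cells (1 × 10^6 in HBSS) implanted in left rear thigh; single i.p. dose, 7 in ethanol/PEG400/H2O (2/3/5) with 0.1% DMSO, mono-L-aspartyl chlorin e6 in saline; kept dark until sacrifice. Tissues washed, frozen, homogenized in CH3OH/DMSO/H2O (32/8/1), centrifuged 2300×g; supernatant analysed by HPLC with fluorescence detection; three animals per time point.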

For data set [10], the system named is Kidney. Put plainly: Drug uptake in BALB/c mouse kidney implanted with mouse 4T1 cells assessed per gram of tissue at 0.18 mg/kg, ip after 6 hrs by HPLC-based fluorescence analysis. The note with it: in vivo. In kind it is ADME, organism-based. A digest of the protocol:
as §1

The subject of data set [11] is Kidney. Put plainly: Drug uptake in BALB/c mouse kidney implanted with mouse 4T1 cells assessed per gram of tissue at 0.18 mg/kg, ip after 12 hrs by HPLC-based fluorescence analysis. The format is ADME, organism-based. The note with it: in vivo. A digest of the protocol: as §1
The subject of data set [12] is Liver. Nature of the data set: Drug uptake in BALB/c mouse liver implanted with mouse 4T1 cells assessed per gram of tissue at 0.18 mg/kg, ip after 24 hrs by HPLC-based fluorescence analysis. The format is ADME, organism-based. The note with it: in vivo. The procedure, abridged: as §1
Data set [13] can be described thus: Drug uptake in BALB/c mouse large intestine implanted with mouse 4T1 cells assessed per gram of tissue at 0.18 mg/kg, ip after 24 hrs by HPLC-based fluorescence analysis. The format is ADME, organism-based. Particulars: in vivo. The procedure, abridged: as §1
Data set [14] has as its system Kidney. Put plainly: Drug uptake in BALB/c mouse kidney implanted with mouse 4T1 cells assessed per gram of tissue at 0.18 mg/kg, ip after 48 hrs by HPLC-based fluorescence analysis. Particulars: in vivo. In kind it is ADME, organism-based. The procedure, abridged:
as §1

For the next data set, the system named is Spleen. Nature of the data set: Drug uptake in BALB/c mouse spleen implanted with mouse 4T1 cells assessed per gram of tissue at 0.18 mg/kg, ip after 48 hrs by HPLC-based fluorescence analysis. The note with it: in vivo. The format is ADME, organism-based. The procedure, abridged: as §2
In data set [15] the test system is Urinary bladder. Put plainly: Drug uptake in BALB/c mouse bladder implanted with mouse 4T1 cells assessed per gram of tissue at 0.18 mg/kg, ip after 48 hrs by HPLC-based fluorescence analysis. The format is ADME, organism-based. Particulars: in vivo. The procedure, abridged:
as §1

For data set [16], the system named is Liver. Put plainly: Drug uptake in BALB/c mouse liver implanted with mouse 4T1 cells assessed per gram of tissue at 0.18 mg/kg, ip after 72 hrs by HPLC-based fluorescence analysis. The format is ADME, organism-based. Particulars: in vivo. The procedure, abridged: as §1

Activity calls are given as the source filed them.

In general, EC50 refers to the concentration needed to bring the measured effect to its halfway point. Turning to `CN1CC2C3=N/C(=C(/c4c(F)c(F)c(S[C@@H]5O[C@H](CO)[C@@H](O)[C@H](O)[C@H]5O)c(F)c4F)C4=N/C(=C(/c5c(F)c(F)c(F)c(F)c5F)c5ccc([nH]5)/C(c5c(F)c(F)c(S[C@@H]6O[C@H](CO)[C@@H](O)[C@H](O)[C@H]6O)c(F)c5F)=C5/C=CC(=N5)C3c3c(F)c(F)c(F)c(F)c3F)C=C4)C2C1` (some centres undefined), the Drug uptake in data set [1] is 7 ng/g; with Urinary bladder [2], 8 ng; in data set [8], “Not Active”; with Heart, 24 ng/g; in data set [9] it was 90 ng; in the data set on Kidney [10], 38 ng. Besides, the Drug uptake in the data set with Kidney [11] stood at 25 ng; in the data set on Liver [12], 60 ng; in data set [13] it was 60 ng/g; in the data set with Kidney [14] it was 5 ng; in the data set on Spleen, 14 ng; with Urinary bladder [15] it was 3 ng/g. The same molecule registered a Drug uptake in the data set on Liver [16] of 14 ng. Also, the result in the data set with 4T1 [3] and in the data set on 4T1 [4] was Active. Besides, the Activity in data set [5] is on record as 0.25; in the data set on HeLa, “Non-toxic”. The Ratio in [6] is 1.2. Also, the concentration for a half-maximal effect (EC50) in the data set with 4T1 [7] amounted to 0.5 nM.
